Assay results taken from ChEMBL document CHEMBL1795271, “7-Alkyl-N(2)-substituted-3-deazaguanines. Synthesis, DNA polymerase III inhibition and antibacterial activity” (Bioorg Med Chem Lett, 2011).
Converted amounts (≈) assume the structure as drawn.

What was measured:
[1] = test system: Enterococcus faecium; assay: Antibacterial activity against Enterococcus faecium ATCC 19434 after 16 to 24 hrs by twofold serial dilution method; assay type: functional
[2] = test system: Bacillus subtilis; assay: Antibacterial activity against Bacillus subtilis BD54 after 16 to 24 hrs by twofold serial dilution method; assay type: functional
[3] = test system: Staphylococcus aureus; assay: Antibacterial activity against Staphylococcus aureus ATCC 25923 after 16 to 24 hrs by twofold serial dilution method; assay type: functional
[4] = test system: Staphylococcus aureus; assay: Antibacterial activity against Staphylococcus aureus ATCC 13709 (Smith) after 16 to 24 hrs by twofold serial dilution method; assay type: functional
[5] = test system: Staphylococcus aureus; assay: Antibacterial activity against methicillin-resistant Staphylococcus aureus ATCC 1094 after 16 to 24 hrs by twofold serial dilution method; assay type: functional
[6] = test system: Escherichia coli; assay: Antibacterial activity against Escherichia coli J-53 after 16 to 24 hrs by twofold serial dilution method; assay type: functional
[7] = test system: Enterococcus faecalis; assay: Antibacterial activity against vancomycin-resistant Enterococcus faecalis after 16 to 24 hrs by twofold serial dilution method
[8] = test system: Staphylococcus aureus; assay: Antibacterial activity against Staphylococcus aureus Smith infected Swiss-webster mouse assessed as mouse survival at 100 mg/kg, ip administered 15 mins post-infection for 24 hrs relative to control; assay type: functional; settings: route intraperitoneal
In short: (§1)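 Male pathogen-free Swiss–Webster mice, 20–24 g, with free access to food and water. S. aureus Smith grown to log phase at 37 °C in LB, with CFU estimated from OD600. Cells washed in cold broth and injected IP in 0.5 mL broth. Groups of 5 or 10 mice dosed IP 15 min post-infection with vehicle (10% DMSO/peanut oil) or compound in vehicle. Daptomycin 30 mg/Kg in saline served as control.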

[9] = test system: Escherichia coli; assay: (§2) Inhibition of Escherichia coli DNA polymerase 3E assessed as incorporation of [3H]TMP into activated calf thymus DNA incubated with dATP, dCTP and [3H]TTP in absence of dGTP; settings: concentration not given here
In short: (§3)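 Enzymes: recombinant B. subtilis pol IIIE and E. coli three-subunit pol III core. Each was assayed with activated calf thymus DNA, dATP, dCTP and [3H]TTP, without the competitor dGTP. [3H]TMP incorporation was measured and Ki derived. Values are averages of at least two independent experiments.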

[10] = (§4) Inhibition of Bacillus subtilis DNA polymerase 3C assessed as incorporation of [3H]TMP into activated calf thymus DNA incubated with dATP, dCTP and [3H]TTP in absence of dGTP
In short: (§5)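 Recombinant B. subtilis pol IIIC assayed on activated calf thymus DNA with dATP, dCTP and [³H]TTP, without competitor dGTP. Read-out was [³H]TMP incorporation. Ki values are averages of at least two independent experiments.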

[11] = test system: Enterococcus faecalis; assay: Antibacterial activity against Enterococcus faecalis ATCC 29212 after 16 to 24 hrs by twofold serial dilution method; assay type: functional
[12] = as §2; in short: as §3
[13] = (§6) Inhibition of Bacillus subtilis DNA polymerase 3E assessed as incorporation of [3H]TMP into activated calf thymus DNA incubated with dATP, dCTP and [3H]TTP in absence of dGTP; in short: as §3
[14] = test system: Bacillus subtilis; assay: as §6; design: concentration or dose not given beside the values; settings: concentration not given here; in short: as §3
[15] = test system: Staphylococcus aureus; assay: Antibacterial activity against Staphylococcus aureus Smith infected Swiss-webster mouse assessed as mouse survival at 30 mg/kg, ip administered 15 mins post-infection for 24 hrs relative to control; assay type: functional; settings: route intraperitoneal; in short: as §1
[16] = test system: Bacillus subtilis; assay: as §4; settings: concentration not given here; in short: as §5

`O=C(O)c1cn(C2CC2)c2cc(N3CCNCC3)c(F)cc2c1=O` [CIPROFLOXACIN] showed an MIC [1] of 5 µg/mL (≈ 15.1 µM), an MIC [2] of 0.078 µg/mL (≈ 0.235 µM) and an MIC [3] of 0.156 µg/mL (≈ 0.471 µM). For the same compound, the MIC [4] was 0.078 µg/mL (≈ 0.235 µM), the MIC [5] was greater than 20 µg/mL and the MIC [6] was 0.313 µg/mL (≈ 0.945 µM).

Compound `CCc1cc(Nc2cc(=O)n(CCCCO)c(=O)[nH]2)ccc1C` has an MIC [7] of 5 µg/mL (≈ 15.8 µM), a survival at 100 mg/kg [8] of 80% and an MIC [2] of less than 1.25 µg/mL. It also gave an inhibition [9] of less than 10%, an MIC [6] greater than 80 µg/mL and a Ki [10] of 63 nM.

With `CN[C@H](CC(C)C)C(=O)N[C@H]1C(=O)N[C@@H](CC(N)=O)C(=O)N[C@H]2C(=O)N[C@H]3C(=O)N[C@H](C(=O)N[C@H](C(=O)O)c4cc(O)cc(O)c4-c4cc3ccc4O)[C@H](O)c3ccc(c(Cl)c3)Oc3cc2cc(c3O[C@@H]2O[C@H](CO)[C@@H](O)[C@H](O)[C@H]2O[C@H]2C[C@](C)(N)[C@H](O)[C@H](C)O2)Oc2ccc(cc2Cl)[C@H]1O` [VANCOMYCIN] the MIC [7] was greater than 20 µg/mL, the MIC [11] was 0.625 µg/mL (≈ 0.431 µM) and the MIC [1] was 1.25 µg/mL (≈ 0.863 µM). For the same compound, the MIC [5] was 0.625 µg/mL (≈ 0.431 µM) and the MIC [6] was greater than 20 µg/mL.

`COCCCCn1c(C)nc2cc(NCc3ccc(Cl)c(Cl)c3)[nH]c(=O)c21` gave an MIC [7] of 20 µg/mL (≈ 48.9 µM), an MIC [11] of 80 µg/mL (≈ 195 µM) and an MIC [1] of 80 µg/mL (≈ 195 µM). For the same compound, the MIC [2] was 6.25 µg/mL (≈ 15.3 µM), the MIC [3] was 60 µg/mL (≈ 147 µM) and the Ki [12] was 426000 nM. For the same compound, the Ki [13] was 2500 nM, the MIC [5] was 5 µg/mL (≈ 12.2 µM) and the MIC [6] was 80 µg/mL (≈ 195 µM). The Ki [10] was 1250 nM.

With `CCc1cc(Nc2cc3ncn(CCCCN4CCOCC4)c3c(=O)[nH]2)ccc1C` the MIC [7] was greater than 80 µg/mL, the MIC [11] was greater than 80 µg/mL and the MIC [1] was 20 µg/mL (≈ 48.8 µM). It also gave an MIC [2] of 10 µg/mL (≈ 24.4 µM), an MIC [3] of 40 µg/mL (≈ 97.7 µM) and an inhibition [14] of less than 10%. For the same compound, the MIC [4] was 40 µg/mL (≈ 97.7 µM), the MIC [5] was 30 µg/mL (≈ 73.3 µM) and the MIC [6] was greater than 80 µg/mL. It also gave a Ki [10] of 1100 nM.

Work on `CC(=O)NC[C@H]1CN(c2ccc(N3CCOCC3)c(F)c2)C(=O)O1` [LINEZOLID] yielded an MIC [7] of 1.25 µg/mL (≈ 3.71 µM), an MIC [1] of 2.5 µg/mL (≈ 7.41 µM) and an MIC [2] of 0.625 µg/mL (≈ 1.85 µM). For the same compound, the MIC [3] was 1.25 µg/mL (≈ 3.71 µM), the MIC [4] was 2.5 µg/mL (≈ 7.41 µM) and the MIC [6] was greater than 80 µg/mL.

`CCc1cc(Nc2nc(O)c3c(ncn3CCCCCO)n2)ccc1C` showed an MIC [7] of 5 µg/mL (≈ 14.1 µM), an MIC [11] of 10 µg/mL (≈ 28.1 µM) and an MIC [1] of 10 µg/mL (≈ 28.1 µM). It also gave an MIC [2] of 20 µg/mL (≈ 56.3 µM), an MIC [3] of 20 µg/mL (≈ 56.3 µM) and an MIC [4] of 20 µg/mL (≈ 56.3 µM). The MIC [5] was 20 µg/mL (≈ 56.3 µM) and the MIC [6] was greater than 80 µg/mL.

For `CCc1cc(Nc2cc3c(ncn3CCCCN3CCOCC3)c(=O)[nH]2)ccc1C`, the MIC [7] was greater than 80 µg/mL, the MIC [11] was greater than 80 µg/mL and the MIC [2] was greater than 80 µg/mL. It also gave an MIC [3] greater than 80 µg/mL, an inhibition [14] of less than 10% and an MIC [4] greater than 80 µg/mL. For the same compound, the MIC [5] was greater than 80 µg/mL, the MIC [6] was greater than 80 µg/mL and the Ki [10] was 50000 nM.

With `O=c1[nH]c(NCc2ccc(Cl)c(Cl)c2)cc2ncn(CCCCN3CCOCC3)c12` the MIC [7] was 10 µg/mL (≈ 22.2 µM), the MIC [11] was 20 µg/mL (≈ 44.4 µM) and the MIC [1] was 15 µg/mL (≈ 33.3 µM). For the same compound, the MIC [2] was 7.5 µg/mL (≈ 16.7 µM), the MIC [3] was 20 µg/mL (≈ 44.4 µM) and the Ki [13] was 200 nM. For the same compound, the MIC [5] was 20 µg/mL (≈ 44.4 µM), the MIC [6] was greater than 80 µg/mL and the Ki [10] was 94 nM.

In the case of `CCc1cc(Nc2nc3ncn(CCCCCOC)c3c(=O)[nH]2)ccc1C`, the MIC [7] is reported as 5 µg/mL (≈ 13.5 µM), the survival at 30 mg/kg [15] is reported as 20% and the MIC [1] is reported as 10 µg/mL (≈ 27.1 µM). It also gave a survival at 100 mg/kg [8] of 40%, an MIC [2] of 1.25 µg/mL (≈ 3.38 µM) and a Ki [13] of 394000 nM. The MIC [5] was 2.5 µg/mL (≈ 6.77 µM), the MIC [6] was greater than 80 µg/mL and the Ki [10] was 260 nM.

`CCc1cc(Nc2nc(O)c3ncn(CCCCO)c3n2)ccc1C` showed an MIC [7] greater than 80 µg/mL, an MIC [11] greater than 80 µg/mL and an MIC [2] greater than 80 µg/mL. For the same compound, the MIC [3] was greater than 80 µg/mL, the inhibition [14] was less than 10% and the MIC [4] was greater than 80 µg/mL. For the same compound, the MIC [5] was greater than 80 µg/mL, the MIC [6] was greater than 80 µg/mL and the inhibition [16] was less than 10%.

For `CCc1cc(Nc2cc3ncn(CCCCOC)c3c(=O)[nH]2)ccc1C`, the MIC [7] was 10 µg/mL (≈ 28.2 µM), the MIC [2] was 2.5 µg/mL (≈ 7.05 µM) and the inhibition [14] was less than 10%. For the same compound, the MIC [6] was greater than 80 µg/mL and the Ki [10] was 1500 nM.

For `COCCCCn1cnc2cc(NCc3ccc(Cl)c(Cl)c3)[nH]c(=O)c21`, the MIC [7] was 2.5 µg/mL (≈ 6.32 µM), the MIC [11] was 5 µg/mL (≈ 12.6 µM) and the MIC [1] was 5 µg/mL (≈ 12.6 µM). It also gave an MIC [2] of 0.625 µg/mL (≈ 1.58 µM), an MIC [3] of 5 µg/mL (≈ 12.6 µM) and a Ki [13] of 370 nM. For the same compound, the MIC [4] was 3.75 µg/mL (≈ 9.49 µM), the MIC [5] was 2.5 µg/mL (≈ 6.32 µM) and the MIC [6] was greater than 80 µg/mL. It also gave a Ki [10] of 190 nM.

In the case of `O=c1[nH]c(NCc2ccc(Cl)c(Cl)c2)cc2c1ncn2CCCCN1CCOCC1`, the MIC [7] is reported as greater than 40 µg/mL, the MIC [11] is reported as greater than 40 µg/mL and the MIC [2] is reported as greater than 40 µg/mL. The MIC [3] was greater than 40 µg/mL, the Ki [13] was 54000 nM and the MIC [4] was greater than 40 µg/mL. The MIC [5] was greater than 40 µg/mL, the MIC [6] was greater than 40 µg/mL and the Ki [10] was 50000 nM.
